In one data set the target is Dipeptidyl peptidase 1 (Homo sapiens, UniProt P53634). Briefly: Inhibition of human recombinant cathepsin C. Put shortly:
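Enzyme: purified human recombinant cathepsin C. IC50 in nM given as mean with standard deviation of at least three experiments.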

A short description of data set [1]: Half life in iv dosed rat. Particulars: in vivo. It is filed as ADME, organism-based. Put shortly:
(§1)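 Rats dosed intravenously. Plasma samples were analysed for parent and metabolites to give clearance (ml/min/kg) and half-life.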

Data set [2] can be described thus: Clearance in iv dosed rat. In kind it is ADME, organism-based. Particulars: in vivo. Put shortly: as §1
Data set [3] can be described thus: Metabolic stability in rat whole blood assessed as compound remaining after 30 mins. Particulars: read-out: Activity. In kind it is ADME, tissue-based. In outline:
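Compound incubated in fresh rat whole blood for 30 min at 25 °C. Read-out is % of intact parent remaining, with amide hydrolysis products (P2 amino acid, P1 amino nitrile) monitored.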

The species named for another data set is Rattus norvegicus. Briefly: Metabolic stability in rat whole blood.
Another data set has as its system U-937. Nature of the data set: Cytotoxicity against human U937 cells at 30 uM up to 72 hrs. It is filed as functional, cell-based. In outline:
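Human U937 cells were exposed to compound at 30 µM for up to 72 h and assessed for cytotoxicity.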

Where only a bound is given, the exact number is not on record here.

As a reminder, the IC50 is the concentration that gives 50% inhibition. For orientation: half-life means how long it takes for the measured level to halve. In general, clearance refers to a measure of how efficiently the substance is removed, as volume per time. A higher clearance goes with a high capacity for elimination.

Sequence of Dipeptidyl peptidase 1 (P53634 25-134 limits assumed): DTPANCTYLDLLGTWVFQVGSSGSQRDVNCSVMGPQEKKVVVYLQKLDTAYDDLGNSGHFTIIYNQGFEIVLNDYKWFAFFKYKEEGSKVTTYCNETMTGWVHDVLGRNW
Sequence of Dipeptidyl peptidase 1 (P53634 231-394 limits assumed): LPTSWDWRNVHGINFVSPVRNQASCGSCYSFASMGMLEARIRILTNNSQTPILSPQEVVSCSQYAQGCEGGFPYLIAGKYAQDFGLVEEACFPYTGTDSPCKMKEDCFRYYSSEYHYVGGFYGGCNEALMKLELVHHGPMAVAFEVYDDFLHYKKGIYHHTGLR
Sequence of Dipeptidyl peptidase 1 (P53634 395-463 limits assumed): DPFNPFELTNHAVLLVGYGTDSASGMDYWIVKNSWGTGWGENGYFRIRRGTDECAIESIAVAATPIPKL

Consider `N#C[C@@H](NC(=O)[C@@H](N)Cc1cccs1)C(c1ccccc1)c1ccccc1`, for which, on Dipeptidyl peptidase 1, the half-maximal inhibitory concentration (IC50) amounted to 3.8 nM. The compound further showed a half-life in data set [1] of under 30 min. In data set [2], this compound yielded a clearance of over 100 mL/min/kg.

As to `N#CC1(NC(=O)[C@@H]2C[C@H](F)CN2)CC1`, at Dipeptidyl peptidase 1, the IC50 came to 880 nM. Regarding `N#C[C@H](Cc1nc2ccccc2s1)NC(=O)[C@@H](N)Cc1cccs1`, on Dipeptidyl peptidase 1, the IC50 turned out to be 0.7 nM. The compound further came in with a half-life in data set [1] of under 30 min. Also, in data set [2], the clearance is over 100 mL/min/kg. For the compound `N#C[C@H](Cc1ccccc1)NC(=O)[C@@H]1CCCN1`, the IC50 at Dipeptidyl peptidase 1 amounted to 4810 nM. Still for that read-out and setting: to `CSCC[C@H](N)C(=O)N[C@H](C#N)Cc1c[nH]c2ccccc12` belongs 200 nM; to `CC1(C)CC1(C#N)NC(=O)[C@@H](N)Cc1cccs1` (stereo partly drawn), 63 nM. For the compound `CC(C)[C@@H](C#N)NC(=O)[C@@H](N)Cc1cccs1`, in data set [3], the remaining at 0.5 h turned out to be 11%. In addition, the IC50 on Dipeptidyl peptidase 1 was 215 nM. Turning to `CC(C)[C@H](N)C(=O)N[C@H](C#N)Cc1c[nH]c2ccccc12`, the IC50 on Dipeptidyl peptidase 1 is 330 nM. Still for that read-out and setting: the figure for `N#C[C@]1(NC(=O)[C@@H]2C[C@H](F)CN2)C[C@H]1c1ccccc1` is 2190 nM.

For the compound `N#C[C@H](Cc1ccccc1)NC(=O)[C@@H](N)Cc1cccs1`, in data set [3], the remaining at 0.5 h worked out at 0%. For the same compound, at Dipeptidyl peptidase 1, the IC50 came to 0.9 nM. Besides, in data set [1], the half-life was under 30 min. In data set [2], this compound returned a clearance of over 100 mL/min/kg. Take `CCS[C@@H]1CN[C@H](C(=O)N[C@H](C#N)Cc2ccccc2)C1`: the IC50 on Dipeptidyl peptidase 1 was determined as 271 nM.

With `CS[C@@H]1CN[C@H](C(=O)N[C@H](C#N)Cc2ccccc2)C1`, the IC50 on Dipeptidyl peptidase 1 was determined as 29 nM. On to `N#CC1(NC(=O)[C@@H](N)Cc2cccs2)CC1`, for which, in data set [3], the remaining at 0.5 h is 92%. Also, the half-maximal inhibitory concentration (IC50) on Dipeptidyl peptidase 1 stood at 12 nM. Further, the half-life in data set [1] was 30 min. For the same compound, the clearance in data set [2] came to 113 mL/min/kg. With `N#C[C@H](Cc1ccc2ccccc2c1)NC(=O)[C@@H](N)Cc1cccs1`, at Dipeptidyl peptidase 1, the IC50 was 1 nM. Besides, the half-life in data set [1] was under 30 min. Further, the clearance in data set [2] was over 100 mL/min/kg. Turning to `C[C@@H]1CN[C@H](C(=O)N[C@H](C#N)Cc2ccccc2)C1`, the IC50 on Dipeptidyl peptidase 1 is 2500 nM. Same read-out and setting: to `CC(C)(C#N)NC(=O)[C@@H](N)Cc1cccs1` belongs 1420 nM. Consider `N#C[C@H](Cc1ccccc1)NC(=O)[C@@H]1C[C@H](Cl)CN1`, for which the half-inhibitory concentration (IC50) at Dipeptidyl peptidase 1 worked out at 495 nM. In the case of `N#CCNC(=O)[C@@H](N)Cc1cccs1`, the remaining at 0.5 h in data set [3] turned out to be 6%. The IC50 on Dipeptidyl peptidase 1 came to 17 nM. On to `CO[C@@H]1CN[C@H](C(=O)N[C@H](C#N)Cc2ccccc2)C1`, for which the half-inhibitory concentration (IC50) at Dipeptidyl peptidase 1 came to 1080 nM. With `N#C[C@H](Cc1c[nH]c2ccccc12)NC(=O)[C@@H](N)Cc1cccs1`, in data set [3], the remaining at 0.5 h came to 0%. Further, the IC50 on Dipeptidyl peptidase 1 stood at 5.8 nM. As for `N#C[C@H](Cc1ccc(-c2ccccc2)s1)NC(=O)[C@@H](N)Cc1cccs1`, the IC50 at Dipeptidyl peptidase 1 was 0.3 nM. In data set [1], this compound yielded a half-life of under 30 min. Besides, the clearance in data set [2] was over 100 mL/min/kg.

Consider `CCSCC[C@H](N)C(=O)N[C@H](C#N)Cc1c[nH]c2ccccc12`, for which the IC50 on Dipeptidyl peptidase 1 was 1580 nM. Still for that read-out and setting: the figure for `CCSC[C@H](N)C(=O)N[C@H](C#N)Cc1c[nH]c2ccccc12` is 630 nM; for `N#CC1(NC(=O)[C@@H](N)Cc2cccs2)CC1c1ccccc1` (mixture of isomers) it is 1230 nM; for `CS[C@@H]1CN[C@H](C(=O)N[C@H](C#N)Cc2ccc(-c3ccccc3)cc2)C1` it is 1.7 nM. Consider `N#C[C@@]1(NC(=O)[C@@H](N)Cc2cccs2)C[C@@H]1c1ccccc1`, for which, in the data set filed under Rattus norvegicus, the Stability entry is given as “Stable”. The remaining at 0.5 h in data set [3] is over 98%. The half-life in data set [1] is 84 min. In addition, in data set [2], the clearance is 35 mL/min/kg. For the same compound, the Activity result in the data set on U-937 was “Not toxic”. Turning to `CC(C)(C)[C@@H](C#N)NC(=O)[C@@H](N)Cc1cccs1`, the remaining at 0.5 h in data set [3] amounted to 83%. Moreover, the concentration for half-maximal inhibition (IC50) on Dipeptidyl peptidase 1 was over 3000 nM.

For the compound `N#C[C@H](CCc1ccccc1)NC(=O)[C@@H](N)Cc1cccs1`, the IC50 on Dipeptidyl peptidase 1 stood at 11 nM. Still for that read-out and setting: the figure for `N#C[C@H](Cc1ccc(-c2ccccc2)cc1)NC(=O)[C@@H]1C[C@H](F)CN1` is 8.2 nM; for `N#CC1(NC(=O)[C@@H](N)Cc2cccs2)CCC1` it is 1830 nM. The same measure, in the same setting: the figure for `CS[C@@H]1CN[C@H](C(=O)NC2(C#N)CC2)C1` is 336 nM; for `N#C[C@]1(NC(=O)[C@@H](N)Cc2cccs2)C[C@H]1c1ccccc1` it is 17 nM; for `CSCC[C@H](N)C(=O)NCCc1c[nH]c2ccccc12` it is 11000 nM.

For the compound `N#C[C@H](Cc1ccc(F)cc1)NC(=O)[C@@H]1CCCN1`, the half-maximal inhibitory concentration (IC50) at Dipeptidyl peptidase 1 is over 10000 nM. The same measure, in the same setting: the figure for `N#C[C@H](CC1CCCCC1)NC(=O)[C@@H](N)Cc1cccs1` is 5.1 nM; for `N#C[C@H](Cc1ccccc1)NC(=O)[C@@H]1C[C@H](F)CN1` it is 133 nM.

The values are drawn from ChEMBL document CHEMBL1154218, “Design and synthesis of dipeptidyl nitriles as potent, selective, and reversible inhibitors of cathepsin C” (Bioorg Med Chem Lett, 2009).
